Measurements collected from several papers.
Compare with care: the assays were run in different laboratories.
Target: Serine/threonine-protein kinase N2 (PKN2, Homo sapiens, UniProt Q16513)

SMILES	test	conditions	endpoint	result
Cc1cc(O)c(-c2ccc([C@@H](C)CN(C)C)cc2)c2c1[nH]c(=O)c1sccc12	enzyme activity, inhibitor	0.1 µM	inhibition	13.8%
CC#CC(=O)N1CCC[C@H]1c1nc(-c2ccc(C(=O)Nc3ccccn3)cc2)c2c(N)nccn12	enzyme activity, inhibitor	1 µM	inhibition	0%
CC(C)S(=O)(=O)c1ccc2nccc(Nc3ccc4sc(C5CCCC5)nc4c3)c2c1	enzyme activity, inhibitor	1 µM	activity vs control	116%
C=CC(=O)N1CCC([C@@H]2CCNc3c(C(N)=O)c(-c4ccc(Oc5ccccc5)cc4)nn32)CC1	enzyme activity, inhibitor	1 µM	inhibition	24%
Cc1ccc(NC(=O)c2ccnc(C(F)(F)F)c2)cc1-c1cc(OCCO)nc(N2CCOCC2)c1	binding	1 µM	remaining binding	89%
CCCCC(=O)Nc1ccc(-c2ccc3ncn(CCC)c(=O)c3c2)cn1	binding, competition with immobilised ligand	0.5 µM	remaining binding	87%
CN1CCN(C(=O)c2ccc(NC(=O)Nc3ccc(N(C)c4ccnc(Nc5ccc(CS(C)(=O)=O)cc5)n4)cc3)cc2)CC1	binding	1 µM	remaining binding	100%
C1=C/COCc2cc(ccc2OCCN2CCCC2)Nc2nccc(n2)-c2cccc(c2)COC/1	binding	0.1 µM	remaining binding	100%
